From ChEMBL document CHEMBL1152617, “Synthesis of 2- and 17-substituted estrone analogs and their antiproliferative structure-activity relationships compared to 2-methoxyestradiol” (Bioorg Med Chem, 2009)

Key:
[1] = Antiproliferative activity against human U87MG cells by Brdu incorporation assay; type: functional, cell-based, U-87MG ATCC; conditions: U-87 MG
In short: (§1)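 Cells were grown in DMEM with 10% FBS, 2 mM L-glutamine and penicillin/streptomycin. They were seeded at 2000 cells/well, attached overnight, then exposed to increasing compound concentrations for 48 h. DNA synthesis was read by a colorimetric BrdU ELISA. Each condition was run in triplicate, with at least two experiments, reported as the mean ± SD of independent experiments.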

HUVEC = assay: Antiangiogenic activity against HUVECs by Brdu incorporation assay; type: functional, cell-based; conditions: Homo sapiens
In short: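 After overnight attachment they were washed with PBS and held 24 h without growth factor (EBM, 2% FBS). They were then given increasing drug concentrations in EBM with 2% FBS plus 10 ng/mL bFGF for 48 h at 37 °C. Proliferation was read by BrdU ELISA.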

[2] = Metabolic stability in human liver microsomes assessed as compound remaining at 5 uM after 15 mins by LCMS analysis relative to 0 mins; type: ADME, Microsome; conditions: read-out: Stability
In short: (§2)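 Human liver microsomes were incubated in 50 mM tris pH 7.5 with 10 mM MgCl2, 2 mM UDPGA, 25 µg alamethicin/mg microsomal protein and 5 µM compound. Aliquots at 0, 15, 30 and 60 min were quenched in acetonitrile with internal standard. Samples were analysed by C18 LCMS in negative ion mode as % remaining versus 0 min. Controls were BSA without microsomes, and incubations lacking UDPGA.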

MCF7 = assay: Estrogenic activity in human MCF7 cells assessed as stimulation of cell proliferation relative to 2-methoxyestradiol; type: functional
In short: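 MCF-7 were kept in DMEM/F12 with 10% FBS, seeded at 20–30,000 cells/well, adhered overnight and counted. After a PBS wash they were starved 3 days in phenol red-free IMEM with 2% charcoal-dextran-stripped FBS. Increasing concentrations were given, with medium renewed every 2–3 days. Cells were Coulter-counted after 8 or 10 days, in triplicate, and expressed as stimulation index relative to 2ME2 (1.00).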

PC-3 = assay: Antiproliferative activity against human PC3 cells by Brdu incorporation assay; type: functional, cell-based; in short: as §1
[3] = tested on: MDA-MB-231 (Homo sapiens); assay: Antiproliferative activity against human MDA-MB-231 cells by Brdu incorporation assay
[4] = Metabolic stability in human liver microsomes assessed as compound remaining at 5 uM after 60 mins by LCMS analysis relative to 0 mins; type: ADME, Microsome; conditions: read-out: Stability; in short: as §2
[5] = Metabolic stability in human liver microsomes assessed as compound remaining at 5 uM after 30 mins by LCMS analysis relative to 0 mins; type: ADME, Microsome; conditions: read-out: Stability; in short: as §2

| Structure (SMILES) | IC50 [1] | IC50 (HUVEC) | remaining at 0.25 h, 5 µM [2] | fold change (FC) (MCF7) | IC50 (PC-3) | IC50 [3] | remaining at 1 h, 5 µM [4] | remaining at 0.5 h, 5 µM [5] |
| --- | --- | --- | --- | --- | --- | --- | --- | --- |
| COc1cc2c(cc1O)CC[C@@H]1[C@@H]2CC[C@]2(C)[C@@H](N)CC[C@@H]12 | 19 µM | 13.4 µM | 32% | 0.19 | 13.8 µM | 9.77 µM | 9% | 30% |
| COc1cc2c(cc1O)CC[C@@H]1[C@@H]2CC[C@]2(C)/C(=N/O)CC[C@@H]12 | 9.4 µM | 4.27 µM |  | 1.22 | 8.11 µM | 8.68 µM |  |  |
| C[C@@]12CCC[C@H]1[C@@H]1CCc3cc(O)c(N=[N+]=[N-])cc3[C@H]1CC2 |  | 2.83 µM |  | 2.04 |  | 7.12 µM |  |  |
| CCC[C@H]1CC[C@H]2[C@@H]3CCc4cc(O)c(OC)cc4[C@H]3CC[C@]12C | 87.9 µM | 40.8 µM |  | 0.69 | 85.4 µM | 95.3 µM |  |  |
| COc1cc2c(cc1O)CC[C@@H]1[C@@H]2CC[C@]2(C)[C@@H](O)CC[C@@H]12 [2-METHOXYESTRADIOL] | 8.54 µM |  | 58% |  | 2.65 µM | 1 µM | 9.4% | 29% |
| COc1cc2c(cc1O)CC[C@@H]1[C@@H]2CC[C@]2(C)C=CC[C@@H]12 | 0.88 µM | 0.71 µM |  | 0.3 | 0.62 µM | 0.73 µM |  |  |
| CCC=C1CC[C@H]2[C@@H]3CCc4cc(O)c(OC)cc4[C@H]3CC[C@]12C |  | 3.23 µM |  | 0.47 |  | 7.89 µM |  |  |
| C[C@@]12CCC[C@H]1[C@@H]1CCc3cc(O)c(NC=O)cc3[C@H]1CC2 | 42.9 µM | 6.8 µM | 101% | 1.71 | 26 µM | 24.6 µM | 68% | 86% |
| C=C1CC[C@H]2[C@@H]3CCc4cc(O)c(OC)cc4[C@H]3CC[C@]12C |  | 0.19 µM | 76% | 0.89 |  | 0.24 µM | 5.8% | 67% |
| COc1cc2c(cc1O)CC[C@@H]1[C@@H]2CC[C@]2(C)C(C(N)=O)CC[C@@H]12 (stereo not given in full) | 11.2 µM | 4.55 µM |  |  | 21.5 µM | 2.51 µM |  |  |
| COc1cc2c(cc1O)CC[C@@H]1[C@@H]2CC[C@]2(C)[C@@H](NC(C)C)CC[C@@H]12 | 49.2 µM | 18.8 µM |  | 0.11 | 23.4 µM | 17.8 µM |  |  |
| COc1cc2c(cc1O)CC[C@@H]1[C@@H]2CC[C@]2(C)/C(=N/NS(=O)(=O)c3ccc(C)cc3)CC[C@@H]12 | 27.3 µM | 7.95 µM |  | 0.43 | 27.2 µM | 72.5 µM |  |  |
| CC[C@H]1CC[C@H]2[C@@H]3CCc4cc(O)c(OC)cc4[C@H]3CC[C@]12C | 12.8 µM | 3.63 µM | 91% | 0.49 | 8.7 µM | 48.1 µM | 72% | 76% |
| CCCC=C1CC[C@H]2[C@@H]3CCc4cc(O)c(OC)cc4[C@H]3CC[C@]12C |  | 3.47 µM |  | 0.51 |  | 14 µM |  |  |
| C[C@@]12CCC[C@H]1[C@@H]1CCc3cc(O)c(N)cc3[C@H]1CC2 | > 100 µM | 60.1 µM |  | 1.49 | > 80 µM | > 100 µM |  |  |
| CC=C1CC[C@H]2[C@@H]3CCc4cc(O)c(OC)cc4[C@H]3CC[C@]12C |  | 0.26 µM | 75% | 0.89 |  | 0.58 µM | 0.8% | 75% |
| C[C@@]12CCC[C@H]1[C@@H]1CCc3cc(O)ccc3[C@H]1CC2 | 22.1 µM | 8.22 µM |  | 1.91 | 22 µM | 41.3 µM |  |  |
| COc1cc2c(cc1O)CC[C@@H]1[C@@H]2CC[C@]2(C)[C@@H](C)CC[C@@H]12 | 9.39 µM | 2.4 µM | 67% | 0.89 | 6.46 µM | 3.33 µM | 47% | 57% |
| CN(C)c1cc2c(cc1O)CC[C@@H]1[C@@H]2CC[C@]2(C)CCC[C@@H]12.Cl | 34.2 µM | 7.43 µM |  | 2.17 | 26 µM | 39.3 µM |  |  |
| CNc1cc2c(cc1O)CC[C@@H]1[C@@H]2CC[C@]2(C)CCC[C@@H]12 | 22.3 µM | 4.11 µM |  | 1.22 | 22.8 µM | 26.8 µM |  |  |
| CCCC[C@H]1CC[C@H]2[C@@H]3CCc4cc(O)c(OC)cc4[C@H]3CC[C@]12C | 21.1 µM | 12.6 µM |  | 0.59 | 28.8 µM | 33.5 µM |  |  |
| COc1cc2c(cc1O)CC[C@@H]1[C@@H]2CC[C@]2(C)CCC[C@@H]12 | 7.59 µM | 1.32 µM | 94% | 0.24 | 8.49 µM | 2.2 µM | 117% | 101% |
| COc1cc2c(cc1O)CC[C@@H]1[C@@H]2CC[C@]2(C)C(C(=O)O)CC[C@@H]12 (stereo not given in full) | > 100 µM | 35.9 µM |  |  | > 100 µM | > 100 µM |  |  |
